# High-throughput results: PubChem, several laboratories
# STAT3 activator – STAT3 signaling activation | AID 871 | U3A cells, IL-6 STAT3-luciferase reporter, luminescence; 100% = signal with IL-6 EC80 alone | activation (% of control), % at 5.6 µM | 190,000 compounds, 0.91% hits;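 active means activation above the screen-wide mean of compound activation plus 3 SD, cut at about 130% in these data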;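 further: 0% = background luminescence of wells with medium and substrate only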
#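 System – human U3A cells carrying STAT3-luciferase construct · Probe or stimulus – Interleukin-6, 33 ng/mL · Schedule – compound 1 h, then IL-6 6 h at 37 °C · Signal – luminescence from STAT3-driven luciferase reporter · Evaluation – percent of IL-6-only median luminescence · Benchmarks – IL-6-only high control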
# C8 TRAIL sens – caspase-8 TRAIL sensitization | NB7+C8 cells + TRAIL, ATPlite viability luminescence | inhibition (viability loss, TRAIL sensitization), % at 10 µM | 360,000 compounds, 1% hits | AID 624354;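 active means compounds causing at least 50% loss of cell viability in the single-dose screen, relative to plate controls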
# STAT3 inh – reduces IL-6 driven STAT3 reporter signal | U3A cells, IL-6 STAT3-luciferase reporter, luminescence; host cell line lacks STAT1 | inhibition, % at 5.5 µM | 190,000 compounds, 0.89% hits | AID 862;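 active means inhibition above the mean inhibition across all screened compounds plus 3 SD, cut at about 44% in these data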;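 further: 0% = DMSO only wells and 100% = 100 µM nifuroxazide control wells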
# STAT1 blocker – reduces IFN-gamma driven STAT1 reporter signal | NIH 3T3 STAT1-luciferase reporter, luminescence | 200,000 compounds, 0.35% hits | inhibition, % at 5.5 µM;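 active means inhibition above a set limit, the mean inhibition across all tested compounds plus 3 SD, cut at about 34% in these data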;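 further: 0% = IFN-gamma with DMSO and 100% = IFN-gamma with 300 µM nifuroxazide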
# PPC-1+TRAIL kill – kills PPC-1 cancer cells in the presence of TRAIL. PPC-1 cells + TRAIL, ATPLite viability luminescence. cell killing (% activity), % at 4 µM or 5 µM. 220,000 compounds, 0.41% hits;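 active means cell killing above 50% in the first pass at 4 µM, then a duplicate retest at 5 µM averaging 50% or more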;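 further: plate controls were cells with TRAIL plus DMSO for no effect and medium-only wells lacking cells for full effect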
# * marks the source's active call; other numbers are inactive results; . = no result given. Sampled rows, rich in hits. Any-hit rate of the full collection: about 1.8%.
SMILES,STAT3 activator,C8 TRAIL sens,STAT3 inh,STAT1 blocker,PPC-1+TRAIL kill
COC(=O)C1=C(c2ccc(F)cc2F)C[C@@H]2CC[C@H]1N2C(=O)N1CCC(O)CC1,.,-20,.,.,.
N=c1c2c(n(Cc3ccc(Cl)cc3Cl)c3c1CCC3)CCCC2,61,29,51*,25,2
C[C@@H]1O[C@@H](O[C@@H]2C=C3CC[C@@H]4C(CC[C@]5(C)[C@@H](c6ccc(=O)oc6)CC[C@]45O)[C@@]3(C)CC2)[C@H](O)[C@H](O)[C@H]1O (some centres undefined),.,76*,.,.,.
CN(C)C(Cc1ccccc1)C(=O)c1cccs1 (centres undefined),111,.,-5,1,5
C[C@@H]1CN([C@@H](C)CO)C(=O)CCCn2nncc2CO[C@@H]1CN(C)C(=O)Oc1cccc2ccccc12,.,-4,.,.,.
COc1ccc(CC2NCC(O)C2OC(C)=O)cc1 (centres undefined),.,85*,.,.,.
Cc1[nH]nc2ccc(-c3cncc(OC[C@@H](N)Cc4c[nH]c5ccccc45)c3)cc12,.,90*,.,.,.
CCN(CC)c1ccc(/C=C/[N+](=O)[O-])cc1,106,10,-2,-15,4
CCC(c1nnnn1-c1ccc(OC)cc1)N1CCC(n2c(=O)[nH]c3ccccc32)CC1 (centres undefined),.,5,.,.,.
COC12C(COC(N)=O)C3=C(C(=O)C(C)=C(N)C3=O)N1CC1C2N1C (centres undefined),.,-1,.,.,1
NC(=O)c1cc([N+](=O)[O-])cc([N+](=O)[O-])c1,.,-3,.,.,.
CC(C)CCn1c(=O)c(C(=O)Nc2ccccc2S(N)(=O)=O)c(O)c2ccccc21,113,52*,-14,-3,12
CN(CC#CCN1CCCC1)C(=O)c1cccc(Cl)c1,.,5,.,.,.
CC(O)C1C=CC=CC(=O)OC2CC3OC4C5OC5(C)CCC4(COC(=O)C4OC4(C)C(O)CO1)C2(C)C31CO1 (centres undefined),.,61*,.,.,.
CCCCn1c(=O)c(C(=O)Nc2ccccc2C)c(O)c2ccccc21,.,-18,.,.,.
Cc1ccccc1CN1Cc2cnnn2-c2ccccc2C1C#N (centres undefined),.,49*,.,.,.
C/C1=C\[C@@H](C)C/C=C/[C@H]2[C@@H]3O[C@]3(C)[C@@H](C)[C@H]3[C@H](Cc4c[nH]c5ccccc45)NC(=O)[C@]32C(=O)/C=C/C(=O)[C@@H]1O,.,30,.,14,16
CN(C)C(=O)Oc1ccc(-c2cn3cc(Cl)ccc3n2)cc1,66,76*,42,-47,54*
CN(C)c1ccc(/C=C/c2cc[n+](C)c3ccccc23)cc1,43,45,72*,26,44
O=c1c2ccccc2nc(-c2ccccc2Cl)n1-c1cccc(O)c1,.,5,.,.,.
COC(=O)N(c1ccccc1)P(=O)(Oc1ccccc1)Oc1ccccc1,.,-8,.,.,.
COc1ccc(CN2Cc3cnnn3-c3ccccc3C2C)cc1 (centres undefined),.,-1,.,.,.
CCC(=NCCc1c[nH]c2ccccc12)c1c(O)n(-c2ccc(C)cc2)c(=O)[nH]c1=O,103,4,-3,6,11
O=C1C=Cc2ccccc2C1=O,141*,.,-44,9,4
CC1=CC2OC3CC4OC(=O)C=CC=CC(C(C)O)OCC(O)C(C)CC(=O)OCC2(CC1O)C4(C)C31CO1 (centres undefined),.,69*,.,.,.
SMILES,STAT3 activator,C8 TRAIL sens,STAT3 inh,STAT1 blocker,PPC-1+TRAIL kill
CC(C)c1ccc(-n2c(O)c(C=NCCN3CCNCC3)c(=O)[nH]c2=S)cc1,.,-14,.,.,.
CN(C)C(=O)Oc1cccc(-c2cn3cc(Cl)ccc3n2)c1,97,43,4,-25,40
Cc1cccc(C)c1-n1nnnc1C(CCc1ccccc1)N1CCC(n2c(=O)[nH]c3ccccc32)CC1 (centres undefined),.,82*,.,.,.
CCCCCN1C(=O)c2ccccc2[C@@]2(C(=O)OCC)Cc3cc(OC)ccc3[C@@H]12,.,59*,.,.,.
COc1ccc(-n2nnnc2C(CCc2ccccc2)N2CCC(n3c(=O)[nH]c4ccccc43)CC2)cc1 (centres undefined),.,90*,.,.,.
CCCC1(CCC)C(=O)NC(=NCc2ccccc2)NC1=O,104,77*,-2,10,2
O=[N+]([O-])/C=C/c1c(Cl)cccc1Cl,.,71*,.,.,.
CCOC(=O)[C@]12Cc3cc(C)ccc3[C@H]1N(C1CCCCC1)C(=O)c1cc(OC)ccc12,.,96*,.,.,.
CCOC(=O)[C@]12Cc3cc(OC)ccc3[C@H]1N(C1CCCCC1)C(=O)c1cc(OC)ccc12,.,76*,.,.,.
CC1=CC2/C=C(\C)CCC(O)C(O)/C=C/C(=O)C23C(=O)NC(CC(C)C)C3C1C (centres undefined),.,91*,.,-12,4
Oc1c(Cl)c(Cl)c(Cl)c(Cl)c1Cl,.,4,.,.,.
CN(C(=O)COC(=O)c1cn(C)c2ccccc12)C1CCCCC1,.,-4,.,.,.
CC(=O)OC1C(O)C(C)OC(OC2C(OC(=O)C3CCC4C(C3)OC3(CC(OC(=O)/C=C/c5ccccc5)C(C)CO3)C43CO3)OC(C)C(O)C2OC(C)=O)C1O (centres undefined),.,64*,.,.,.
CCOc1ccc(-c2cc(C(=O)N3CCC4(CC3)OCCO4)c3ccccc3n2)cc1,.,71*,.,.,.
c1cc2c(cc1[C@H]1OC[C@H]3[C@@H]1CO[C@H]3c1ccc3c(c1)OCO3)OCO2,.,-9,.,.,.
CCOC(=O)[C@]12Cc3ccccc3[C@H]1N(C)C(=O)c1cc(OC)ccc12,.,8,.,.,.
CC[n+]1c(/C=C/C=C/c2ccc(N(C)C)cc2)sc2ccccc21,.,63*,.,.,48
COc1ccc(C(=O)CC(c2ccc3c(c2)OCO3)c2c(O)c3ccccc3oc2=O)cc1OC (centres undefined),.,-14,.,.,.
COC1=CC2C3Cc4ccc(OC)c(O)c4C2(CCN3C)CC1=O (centres undefined),.,1,.,.,.
CC1=CC2OC3CC4OC(=O)C=CC=CC(=O)OCCC(C)C(O)C(=O)OCC2(CC1O)C4(C)C31CO1 (centres undefined),.,72*,.,.,.
CC(=O)NCC1=C(c2cccc3ccccc23)C[C@@H]2CC[C@H]1N2Cc1ccco1,.,-2,.,.,.
C=CC1CN2CCC1CC2[C@@H](OC(=O)c1ccc(OC)cc1)c1ccnc2ccccc12 (some centres undefined),98,0,3,4,54*
CCCC1(CCC)C(=O)NC(=Nc2ccccc2)NC1=O,102,11,-1,4,7
Cc1nn(Cc2ccc(Cl)cc2Cl)c(Cl)c1C(=O)O,101,-2,0,-8,23
COc1ccc2c3c1OC1C(=O)CC[C@@]4(O)[C@@H](C2)N(CC2CC2)CC[C@]314 (some centres undefined),.,-8,.,.,.
Cc1ccccc1C(=O)N1Cc2cnnn2-c2ccccc2C1C#N (centres undefined),.,8,.,.,.
Oc1ccc(-[n+]2c(-c3ccccc3)cc(-c3ccccc3)cc2-c2ccccc2)cc1,.,65*,.,.,.
